Bioassay records as filed in PubChem.
Only some compounds are listed: those with a hit (about 1.3% of all), similar ones and a draw of the others.
TCR CD3 inh – inhibitors of human TCR-CD3 interaction, primary screen, biochemical, fluorescence, TAMRA-labeled TCR probe | inhibition, % at 9.4 µM | hit rate 0.37% among 360,000 | AID 651800, 2012;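 also: recombinant mutant TCR 2C K166C tagged with TAMRA read by polarization; 0% = receptor in buffer alone and 100% = receptor with positive control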
HTRA1 inhibitor – HTRA1 serine protease inhibitors, primary screen, biochemical, fluorescence polarization, HTS; recombinant HTRA1, FP-rhodamine activity-based probe; inhibition, % at 5.96 µM; hit rate 0.5% among 340,000; in the data active = inhibition above about 36%;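 also: 0% = enzyme with DMSO and 100% = wells lacking enzyme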
Tn6 DDE FP – inhibitors of Tn6 peptide binding to fibrin DD(E), primary screen, biochemical, fluorescence polarization, human fibrin, Tn6 probe | Fibrinogen beta chain (Homo sapiens), P02675 | Fibrin DD(E) TRITC-Tn6 fluorescence polarization displacement | inhibition, % at 8.3 µM | hit rate 0.21% among 370,000;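 active = inhibition above a per-campaign cutoff: mean of compounds within control limits plus 3 SD, cut at about 15% in these data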;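 also: 0% = median of all compound wells on the plate and 100% = blocking peptide control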
Target sequence (P02675 whole entry, looked up): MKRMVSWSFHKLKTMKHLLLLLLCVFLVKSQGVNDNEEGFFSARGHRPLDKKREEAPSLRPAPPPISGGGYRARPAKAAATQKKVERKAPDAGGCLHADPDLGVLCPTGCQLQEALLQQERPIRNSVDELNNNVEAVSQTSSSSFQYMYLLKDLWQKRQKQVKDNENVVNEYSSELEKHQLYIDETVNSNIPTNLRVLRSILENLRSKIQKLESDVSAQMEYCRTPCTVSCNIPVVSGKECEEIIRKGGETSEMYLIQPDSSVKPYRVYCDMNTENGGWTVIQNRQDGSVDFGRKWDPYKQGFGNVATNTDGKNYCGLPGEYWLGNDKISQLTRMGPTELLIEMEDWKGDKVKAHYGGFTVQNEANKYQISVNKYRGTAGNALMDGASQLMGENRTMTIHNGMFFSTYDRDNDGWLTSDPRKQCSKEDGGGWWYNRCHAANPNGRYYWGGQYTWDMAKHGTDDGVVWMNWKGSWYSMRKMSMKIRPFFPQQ
Tn7 DDE FP – inhibitors of Tn7 peptide binding to fibrin DD(E), primary screen, biochemical, fluorescence polarization, human fibrin, Tn7 probe. FP displacement of FITC-Tn7 peptide from fibrin DD(E); 0% = median of compound wells per plate. inhibition, % at 8.3 µM. Fibrinogen beta chain (Homo sapiens), P02675. hit rate 0.13% among 370,000;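 active = inhibition above the mean of compounds falling within the control limits plus 3 SD of them, cut at about 14% in these data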;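 also: 0% = plate median of compound wells and 100% = 10 µM Aha-Tn7 peptide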
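Assay system: Fibrin-DD(E) protein isolated from polymerized human fibrin clots; read-out basis: percent inhibition; medium: Tris/NaCl/CaCl2 buffer, pH 7.8; signal: FP measurement; incubation: 10 min plus 3 h, room temperature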
ABHD4 inh – ABHD4 inhibitors, primary screen, biochemical, fluorescence polarization, mouse | inhibition, % at 8.92 µM | purified mABHD4, FP-Rh probe fluorescence polarization | AID 720543, 2013 | hit rate 0.54% among 370,000 | (Lyso)-N-acylphosphatidylethanolamine lipase (Mus musculus), Q8VD66;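 active = inhibition exceeding the mean over every tested compound plus 3 SD, cut at about 30% in these data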;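 also: 0% = plate median of compound wells and 100% = S159A mutant with DMSO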
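System: mouse ABHD4 enzyme, wild type / Medium: HEPES pH 7.0, NaCl, Pluronic buffer / Reagent: FP-Rh activity-based fluorescent probe / Control set: S159A mutant high control, sample median low control / Detection: fluorescence polarization with parallel and perpendicular emission, 525/598 nm / Schedule: 45 min + 60 min at 25 °C / Compound dosing: 8.92 µM, single dose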
HTRA1 conf – HTRA1 protease inhibitors, retest, confirmation, biochemical, fluorescence polarization; shares compounds with HTRA1 inhibitor; recombinant HTRA1, FP-rhodamine activity-based probe; inhibition, % at 5.96 µM; hit rate 66% among 1,600;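 active = mean inhibition over three repeats above a set limit taken from the earlier primary screen, cut at about 37% in these data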;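 also: 0% = HTRA1 with DMSO and 100% = wells lacking HTRA1; inhibitors block probe binding so polarization drops and inhibition rises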
BSA probe FL – compounds interfering with TAMRA-BSA probe, counter-screen for TCR-CD3 interaction inhibitor project, biochemical, fluorescence, TAMRA-labeled BSA | shares compounds with TCR CD3 inh | TAMRA-labeled BSA probe fluorescence counterscreen | inhibition, % at 9.4 µM | hit rate 10% among 1,200 | AID 652035, 2013; in the data active = inhibition above about 23%;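 also: 0% = buffer low control and 100% = reference high control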
TCR-CD3 conf – TCR-CD3 interaction inhibitors, retest, confirmation, biochemical, fluorescence, TAMRA-labeled TCR probe; hit rate 48% among 1,200; inhibition, % at 9.4 µM; shares compounds with TCR CD3 inh; TAMRA-labeled TCR probe fluorescence binding assay; AID 652036, 2013
DDE Tn7 confirm – inhibitors of Tn7 peptide binding to fibrin DD(E), confirmation, biochemical, fluorescence polarization, human fibrin, Tn7 probe; FP displacement of TRITC-Tn7 peptide from DD(E); 0% set at plate's compound-well median; shares compounds with Tn7 DDE FP; inhibition, % at 8.3 µM; hit rate 5% among 460; AID 720628, 2013;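 active = inhibition above the campaign cutoff, the mean of compounds within control limits plus 3 SD, cut at about 14% in these data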;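 also: 100% = median FP of high control wells holding Aha-Tn7 inhibitor peptide; displacers lower polarization since freed probe rises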
Tn7 DDE ctr – counter-screen hit for Tn7 peptide-fibrin DD(E) binding disruption | TRITC-Tn7 probe displacement, fluorescence polarization | inhibition, % at 8.3 µM | AID 720633 | shares compounds with Tn7 DDE FP | hit rate 3% among 460;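 active = inhibition above the cutoff, the mean of compounds lying between the control bounds plus 3 SD of those compounds, cut at about 17% in these data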;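 also: 0% = median of compound sample wells and 100% = excess unlabeled Aha-Tn7 peptide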
DDE Tn6 FP ctr – counter-screen hit for Tn6 peptide-fibrin DD(E) binding disruption. shares compounds with Tn6 DDE FP. TRITC-Tn6 fluorescence polarization displacement; 0% = median of compound wells, not DMSO. inhibition, % at 8.3 µM. hit rate 2% among 680;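 active = inhibition above the mean of test compounds lying between the control limits plus 3 SD of those, cut at about 14% in these data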;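 also: 0% = median of compound wells and 100% = wells with Aha-Tn7 blocking peptide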
DDE Tn6 confirm – inhibitors of Tn6 peptide binding to fibrin DD(E), confirmation, biochemical, fluorescence polarization, human fibrin, Tn6 probe. hit rate 10% among 680. FP displacement of TRITC-Tn6 peptide from DD(E); 0% = per-plate median of test wells. inhibition, % at 8.3 µM. shares compounds with Tn6 DDE FP;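 active = inhibition above the mean of compounds lying within the control limits plus 3 SD, cut at about 16% in these data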;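 also: 100% = high control wells holding a competing inhibitor peptide at 10 µM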
mABHD4 conf – ABHD4 inhibitors, retest, confirmation, biochemical, fluorescence polarization, mouse. inhibition, % at 8.92 µM. AID 720658, 2013. shares compounds with ABHD4 inh. purified mABHD4, FP-Rh probe fluorescence polarization. hit rate 55% among 1,800;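 active = mean inhibition across replicates above the hit cutoff set in the primary screen, cut at about 30% in these data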;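 also: 0% = wild-type ABHD4 with DMSO and 100% = catalytically dead S159A mutant with DMSO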
Active calls of the source: *; x = no result given; + = active, no number. Rule as the data show it, unless noted: active = inhibition above about 19%; inactive = the rest.

SMILES	TCR CD3 inh	HTRA1 inhibitor	Tn6 DDE FP	Tn7 DDE FP	ABHD4 inh	BSA probe FL	TCR-CD3 conf	others
C/C(=N\Nc1ccccc1)c1c(O)n(Cc2ccccc2)c(=O)[nH]c1=O	12.9	-7.9	2.3	5.1	-7.0	x	x
COC(=O)C(O)(c1ccc(N=Cc2ccccc2O)c(C)c1)C(F)(F)F (stereo not given)	2.8	3.7	3.6	15.8*	-1.5	x	x	DDE Tn7 confirm=-0.6;Tn7 DDE ctr=-3.3
O=C(N/N=C/c1c(O)n(Cc2ccc(F)cc2)c(=O)[nH]c1=O)c1ccccc1	10.8	9.9	8.0	-1.2	10.0	x	x
CCCCCCC(=O)c1c(O)n(-c2ccccc2OC)c(=O)[nH]c1=O	5.2	-1.2	4.7	5.3	8.6	x	x
CCC1=Nc2cc(C(=O)N3CCC4(CC3)OCCO4)ccc2Sc2ccc(C)cc21	5.3	-22.0	-2.1	1.3	20.9	x	x
Cc1ccc2cc(C=C(C#N)C#N)c(Cl)nc2c1	-2.1	-12.0	2.2	15.0*	7.4	x	x	DDE Tn7 confirm=9.8;Tn7 DDE ctr=4.6
CNc1ccc2nc3ccccc3[n+](C)c2c1	+	114.9*	+	-0.6	118.6*	+	184.2*	HTRA1 conf=101.4*;DDE Tn6 FP ctr=-7.6;DDE Tn6 confirm=94.2*;mABHD4 conf=101.3*
CC(=O)Nc1ccc(C=C2C(=O)NC(=O)NC2=O)cc1	51.0*	-0.7	6.6	5.9	8.6	-3.2	-3.7
C/C(=N\NC(=O)c1ccccc1O)c1c(O)n(Cc2ccccc2)c(=O)[nH]c1=O	33.6*	23.2	1.9	3.7	25.3	-15.1	36.7*
CCCCn1c(O)c(C(CC)=Nc2ccc(C(=O)O)cc2)c(=O)[nH]c1=O	-4.2	-3.4	2.7	15.2*	10.9	x	x	DDE Tn7 confirm=3.6;Tn7 DDE ctr=2.2
ClCCNc1nc2ccc(Cl)cc2[nH]1	-9.3	6.4	2.6	13.9*	6.2	x	x	DDE Tn7 confirm=-6.5;Tn7 DDE ctr=-8.2
O=C(N/N=C/c1c(O)n(-c2ccccc2)c(=S)[nH]c1=O)c1ccccc1	26.5*	x	0.3	3.0	3.4	-11.2	6.8
COC(=O)C(O)(c1ccc(NC(=O)c2cccs2)c(C)c1)C(F)(F)F (stereo not given)	-6.2	0.8	-5.3	3.8	-10.1	x	x
CN(C)P(=O)(N(C)C)N1CC1	4.3	5.0	-4.9	-0.7	1.9	x	x
NC(=O)c1ccc(N=Cc2c(O)n(Cc3ccco3)c(=O)[nH]c2=O)cc1	20.5*	-3.5	6.7	-6.4	-4.5	13.1	25.5*
COC(=O)C1=C(c2ccc(C(C)=O)cc2)C[C@@H]2CC[C@H]1N2C(=O)NCC1CC1	x	-0.2	x	x	x	x	x
COc1cc2c(cc1OC)-c1c(OC)c(OC)cc3c1[C@H](C2)N(C)CC3	-2.8	14.6	-1.2	-4.1	17.2	x	x
O=C(N/N=C/c1c(O)n(Cc2ccccc2)c(=O)[nH]c1=O)c1ccncc1	26.2*	x	-0.6	-3.2	23.6	-10.7	9.3
CN(C)c1ccc(C=C2C(=O)NC(=O)NC2=O)cc1	-2.7	-0.6	-4.5	-4.5	1.3	x	x
C/C(=N\NC(=O)c1ccncc1)c1c(O)n(Cc2ccccc2)c(=O)[nH]c1=O	19.5*	5.2	-0.1	-8.1	8.1	-7.3	11.4
Oc1ccc(C[C@H]2NCCc3cc(O)c(O)cc32)cc1O	112.7*	27.7	0.0	4.1	14.9	-5.2	19.4*
O=C(NP(=O)(N1CC1)N1CC1)c1cc(I)ccc1I	-3.4	-1.9	-11.8	5.9	0.0	x	x
CCOc1cc(CNCCc2cccc(F)c2)ccc1OC	-4.7	0.7	0.6	0.2	8.3	x	x
CC(NC(=O)OC1CC2CCC1(C)C2(C)C)P(=O)(Oc1ccccc1)Oc1ccccc1 (stereo not given)	x	x	5.7	1.9	0.5	x	x
COc1cc2c(cc1O)CC1c3c(cc(O)c(OC)c3-2)CCN1C (stereo not given)	21.6*	8.3	-8.1	-4.1	24.2	-1.3	6.5
C[n+]1c2ccccc2nc2ccc(NCCO)cc21	195.8*	85.8*	+	-0.9	96.9*	176.9*	138.8*	HTRA1 conf=86.5*;DDE Tn6 FP ctr=0.8;DDE Tn6 confirm=122.2*;mABHD4 conf=62.5*
CC(=O)c1ccc(NC(=O)N2C[C@H]3C[C@@H](C2)c2cccc(=O)n2C3)cc1	-4.0	8.9	0.7	4.9	6.1	x	x
CC[C@@H](CO)NC(=O)[C@@H]1C=C2c3cccc4[nH]cc(c34)C[C@H]2N(C)C1	12.2	13.7	1.0	16.3*	16.8	x	x	DDE Tn7 confirm=-0.9;Tn7 DDE ctr=-1.0
